Consider 9 compounds from ChEMBL document CHEMBL2396650, “A potent small-molecule inhibitor of the MDM2-p53 interaction (MI-888) achieved complete and durable tumor regression in mice” (J Med Chem, 2013).

For orientation: Cmax means the highest concentration seen after dosing.

Calls of active or inactive are those of the source. The rule behind the calls is not given here.

In series [1] the test system is Liver microsomes. In words: Half life in human liver microsomes. Format: ADME, Microsome. An outline of the steps:
(§1)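 Half-life determined by incubation in mouse, rat and human liver microsomes; T1/2 in minutes.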
(Liver microsomes are a subcellular fraction often used to study metabolism.)

Series [2] has as its system Liver. The experiment in a line: Half life in mouse liver microsomes. It counts as ADME, Microsome. An outline of the steps:
as §1

The subject of series [3] is Liver microsomes. In words: Half life in rat liver microsomes. It counts as ADME, Microsome. Summed up: as §1
Series [4] concerns Rattus norvegicus. In words: AUC (0 to t) in Sprague-Dawley rat at 25 mg/kg, po. It counts as ADME, organism-based, Plasma. The arrangement: dose 25 mg/kg, route oral. The note with it: in vivo.
Series [5] concerns Rattus norvegicus. The experiment in a line: Half life in Sprague-Dawley rat at 25 mg/kg, po. It counts as ADME, organism-based. The arrangement: dose 25 mg/kg, route oral. The note with it: in vivo.
The subject of series [6] is Rattus norvegicus. In words: Cmax in Sprague-Dawley rat at 25 mg/kg, po. Format: ADME, organism-based. On the set-up: dose 25 mg/kg, route oral. The note with it: in vivo.
Series [7] concerns Mus musculus. The experiment in a line: Toxicity in SCID mouse xenografted with human SJSA1 cells assessed as sign of toxicity at 10 to 100 mg/kg, po qd measured after 2 weeks. It counts as organism-based, SJSA-1. On the set-up: dose 10-100 mg/kg, route oral. The note with it: in vivo, 336 h.
Series [8] concerns RS4-11. The experiment in a line: Antitumor activity against human RS4:11 cells xenografted in mouse assessed as tumor regression at 200 mg/kg, po qd administered for 3 weeks measured after 26 days. It counts as functional, organism-based. The arrangement: dose 200 mg/kg. An outline of the steps:
(§2)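 RS4;11 acute leukemia xenografts in mice; dosing began when tumors averaged 150 mm3. Oral gavage of 100 or 200 mg/kg once daily for 3 weeks. Tumor volume tracked during and after dosing; body weight and signs of toxicity monitored throughout.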

Series [9] deals with SJSA-1. The experiment in a line: Induction of apoptosis in human SJSA1 cells xenografted in SCID mouse assessed as PARP cleavage at 100 mg/kg, po measured at 1 to 6 hrs by Western blot analysis. Format: functional, organism-based. The arrangement: dose 100 mg/kg. A general note: In xenograft studies the graft and the host belong to different species.
Series [10] in a line: Antitumor activity against human RS4:11 cells xenografted in mouse assessed as tumor growth inhibition at 100 mg/kg, po qd administered for 3 weeks measured after 4 days relative to vehicle-treated control. It counts as functional. The note with it: read-out: TGI. Summed up:
as §2

Series [11] relates to SJSA-1. The experiment in a line: Induction of apoptosis in human SJSA1 cells xenografted in SCID mouse assessed as caspase-3 cleavage at 100 mg/kg, po measured at 24 hrs by Western blot analysis. It counts as functional, organism-based. On the set-up: dose 100 mg/kg.
Series [12] has as its system SJSA-1. In words: Antitumor activity against human SJSA1 cells xenografted in SCID mouse assessed as tumor regression at 100 mg/kg, po qd administered for 2 weeks measured for 60 days. Format: functional, organism-based. On the set-up: dose 100 mg/kg.
Series [13] concerns SJSA-1. In words: Antitumor activity against human SJSA1 cells xenografted in SCID mouse assessed as tumor growth inhibition at 10 mg/kg, po qd measured after 2 weeks. It counts as functional, organism-based. The arrangement: dose 10 mg/kg.
Series [14] is described as follows: Antitumor activity against human RS4:11 cells xenografted in mouse assessed as tumor growth inhibition at 200 mg/kg, po qd administered for 3 weeks measured after 4 days relative to vehicle-treated control. It counts as functional. The note with it: read-out: TGI. An outline of the steps: as §2
In series [15] the test system is SJSA-1. The experiment in a line: Antitumor activity against human SJSA1 cells xenografted in SCID mouse assessed as tumor growth inhibition at 100 mg/kg, po qd administered for 2 weeks measured after 5 days relative to vehicle-treated control. The note with it: read-out: TGI. It counts as functional.
Series [16] deals with SJSA-1. The experiment in a line: Antitumor activity against human SJSA1 cells xenografted in SCID mouse assessed as tumor growth inhibition at 100 mg/kg, po qd administered for 2 weeks measured after 10 days. It counts as functional, organism-based. On the set-up: dose 100 mg/kg.
Series [17] has as its system SJSA-1. In words: Antitumor activity against human SJSA1 cells xenografted in SCID mouse assessed as upregulation of p53 expression in tumor at 100 mg/kg, po measured at 24 hrs by Western blot analysis. It counts as functional, organism-based. The arrangement: dose 100 mg/kg.
The subject of series [18] is Mus musculus. In words: Toxicity in SCID mouse xenografted with human SJSA1 cells assessed as body weight loss at 10 to 100 mg/kg, po qd measured after 2 weeks. It counts as organism-based, SJSA-1. The note with it: in vivo, 336 h. On the set-up: dose 10-100 mg/kg, route oral.
Series [19] concerns Mus musculus. The experiment in a line: Toxicity in mouse xenografted with human RS4:11 cells assessed as sign of toxicity at 100 to 200 mg/kg, po qd after 3 weeks. The note with it: in vivo, 504 h. It counts as organism-based, RS4:11 cell. On the set-up: dose 100-200 mg/kg, route oral. Summed up: as §2
The subject of series [20] is SJSA-1. In words: Antitumor activity against human SJSA1 cells xenografted in SCID mouse assessed as upregulation of p21 expression in tumor at 100 mg/kg, po measured at 3 to 6 hrs by Western blot analysis. Format: functional, organism-based. On the set-up: dose 100 mg/kg.
In series [21] the test system is SJSA-1. The experiment in a line: Antitumor activity against human SJSA1 cells xenografted in SCID mouse assessed as tumor growth inhibition at 30 mg/kg, po qd measured after 2 weeks. On the set-up: dose 30 mg/kg. Format: functional, organism-based.
Series [22] relates to SJSA-1. In words: Antitumor activity against human SJSA1 cells xenografted in SCID mouse assessed as upregulation of p53 expression in tumor at 100 mg/kg, po measured at 3 to 6 hrs by Western blot analysis. On the set-up: dose 100 mg/kg. It counts as functional, organism-based.
The subject of series [23] is SJSA-1. The experiment in a line: Induction of apoptosis in human SJSA1 cells xenografted in SCID mouse assessed as PARP cleavage at 100 mg/kg, po measured at 24 hrs by Western blot analysis. The arrangement: dose 100 mg/kg. Format: functional, organism-based.
Series [24] deals with SJSA-1. In words: Antitumor activity against human SJSA1 cells xenografted in SCID mouse assessed as upregulation of MDM2 expression in tumor at 100 mg/kg, po measured at 24 hrs by Western blot analysis. Format: functional, organism-based. On the set-up: dose 100 mg/kg.
The test system of series [25] is Mus musculus. The experiment in a line: Toxicity in mouse xenografted with human RS4:11 cells assessed as body weight loss at 100 to 200 mg/kg, po qd after 3 weeks. The note with it: in vivo, 504 h. It counts as organism-based, RS4:11 cell. On the set-up: dose 100-200 mg/kg, route oral. Summed up: as §2
The subject of series [26] is SJSA-1. The experiment in a line: Induction of apoptosis in human SJSA1 cells xenografted in SCID mouse assessed as caspase-3 cleavage at 100 mg/kg, po measured at 1 to 6 hrs by Western blot analysis. Format: functional, organism-based. On the set-up: dose 100 mg/kg.
The test system of series [27] is SJSA-1. The experiment in a line: Antitumor activity against human SJSA1 cells xenografted in SCID mouse assessed as upregulation of p21 expression in tumor at 100 mg/kg, po measured at 24 hrs by Western blot analysis. Format: functional, organism-based. On the set-up: dose 100 mg/kg.
In series [28] the test system is SJSA-1. The experiment in a line: Antitumor activity against human SJSA1 cells xenografted in SCID mouse assessed as upregulation of MDM2 expression in tumor at 100 mg/kg, po measured at 3 to 6 hrs by Western blot analysis. It counts as functional, organism-based. On the set-up: dose 100 mg/kg.

In the case of `CC(C)(C)C[C@@H]1N[C@@H](C(=O)N[C@H]2C[C@](C)(O)C2)[C@H](c2cccc(Cl)c2F)[C@]12C(=O)Nc1cc(Cl)ccc12`, in [1], the t1/2 was over 1 h.
In the case of `CC(C)(C)C[C@@H]1N[C@@H](C(=O)N[C@H]2CC[C@H](O)C2)[C@H](c2cccc(Cl)c2F)[C@]12C(=O)Nc1cc(Cl)ccc12`, the t1/2 in [2] is over 1 h; in series [1], 0.918 h; in series [3], 0.352 h.
In the same order, the values of `CC(C)(C)C[C@H]1N[C@@H](C(=O)NCC[C@H](O)CO)[C@H](c2cccc(Cl)c2)[C@@]12C(=O)Nc1cc(Cl)c(F)cc12` are over 1 h, over 1 h and 0.337 h.
On to `CC(C)(C)C[C@@H]1N[C@@H](C(=O)NCC[C@H](O)CO)[C@H](c2cccc(Cl)c2F)[C@]12C(=O)Nc1cc(Cl)ccc12`, for which the t1/2 in series [2] is over 1 h; in [1], over 1 h; in series [5] it was 3.4 h; in series [3], 0.272 h. In [4], this compound registered an AUCt of 2140 ng·h/mL. The maximum concentration (Cmax) in [6] is 675 ng/mL.
Consider `CC(C)(C)C[C@@H]1N[C@@H](C(=O)N[C@H]2C[C@@](C)(O)C2)[C@H](c2cccc(Cl)c2F)[C@]12C(=O)Nc1cc(Cl)ccc12`, for which the Activity entry in series [7], in series [18], in [19] and in series [25] was “Non-toxic” throughout. In addition, the outcome in series [8], in series [11], in series [12], in [20], in series [22] and in series [23] was Active. Besides, the result in series [28] was Active. Besides, the outcome in [9], in series [17], in series [24], in series [26] and in series [27] was inactive. For the same compound, the values for the inhibition in vivo at 100 mg/kg in [10] and in series [15] were 61% and over 70%, respectively. Moreover, the t1/2 in series [2] was over 1 h; in [5], 3.2 h; in series [3] it was over 1 h. In addition, in series [13], the TGI entry was “inactive”. Besides, the inhibition in vivo at 200 mg/kg in series [14] stood at 80%. Moreover, the TGI entry in series [16] and in [21] was “Active” each time. Also, in [4], the AUCt stood at 14900 ng·h/mL. Moreover, the Cmax in [6] was 1726 ng/mL.
`CC(C)(C)C[C@@H]1N[C@@H](C(=O)N[C@H]2C[C@H](O)C2)[C@H](c2cccc(Cl)c2F)[C@]12C(=O)Nc1cc(Cl)ccc12`: the values for the t1/2 in series [2], in [1] and in series [3] were over 1 h, 0.902 h and 0.318 h, respectively.
In the case of `CC(C)(C)C[C@@H]1N[C@@H](C(=O)NCC(C)(C)O)[C@H](c2cccc(Cl)c2F)[C@]12C(=O)Nc1cc(Cl)ccc12`, the t1/2 in series [2], in series [1] and in series [3] was over 1 h each time.
For the compound `CC(C)(C)C[C@@H]1N[C@@H](C(=O)N[C@H]2CC[C@@H](O)C2)[C@H](c2cccc(Cl)c2F)[C@]12C(=O)Nc1cc(Cl)ccc12`, the t1/2 in series [2] was 0.025 h; in [1] it was 0.067 h; in series [3] it was 0.0633 h.
For the compound `CC(C)(C)C[C@@H]1N[C@@H](C(=O)N[C@H]2C[C@@H](O)C2)[C@H](c2cccc(Cl)c2F)[C@]12C(=O)Nc1cc(Cl)ccc12`, the t1/2 worked out at 0.343 h in series [2], 0.513 h in series [1] and 0.368 h in series [3].
